The values below come from ChEMBL document CHEMBL1139423, “Stress-driven discovery of metabolites from the phytopathogenic fungus Leptosphaeria maculans: structure and activity of leptomaculins A-E” (2008).

Calls of active or inactive are those of the source. The rule behind the calls is not given here.

Assay [1] has as its system Brassica juncea. Briefly: Stress inducing elicitor activity in Brassica juncea cv. Cutlass assessed as induction of phytoalexins production. It counts as functional, organism-based. In outline: (§1)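 Test solutions applied to leaves of whole plants. Plants were grown in a growth chamber at 24 ± 2 °C on a 16 h light / 8 h dark cycle. Treated plants were incubated in a growth cabinet. Control leaves received MeOH/H2O (1:1). Elicitation was scored by HPLC-DAD of leaf extracts as phytoalexins absent from control plants. Assays were run in triplicate, at least twice.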

Assay [2] concerns Brassica napus. The experiment in a line: Stress inducing elicitor activity in Brassica napus cv. Wester assessed as induction of phytoalexins production. It counts as functional, organism-based. In short, it runs like this: as §1
Assay [3] deals with Brassica juncea. Briefly: Stress inducing elicitor activity in Brassica juncea cv. Cutlass. In kind it is functional, organism-based. In outline:
as §1

In assay [4] the test system is Brassica napus. Briefly: Stress inducing elicitor activity in Brassica napus cv. Wester. It counts as functional, organism-based. In short, it runs like this:
as §1

In assay [5] the test system is Brassica juncea. The experiment in a line: Induction necrosis on leaves of Brassica juncea cv. Cutlass at 0.5 mM. It counts as functional, organism-based.
Assay [6] deals with Brassica napus. The experiment in a line: Induction necrosis on leaves of Brassica napus cv. Wester at 0.5 mM. It counts as functional, organism-based.
Assay [7] concerns Brassica napus. The experiment in a line: Stress inducing elicitor activity in Brassica napus cv. Wester assessed as induction of spirobrassinin production at 1 mM. It counts as functional, organism-based. In short, it runs like this: (§2)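 Test solutions applied to leaves of whole plants (B. juncea cv. Cutlass, B. napus cv. Westar) grown in a growth chamber at 24 ± 2 °C with 16 h light / 8 h dark; plants then incubated in a growth cabinet. Leaf extracts analysed by HPLC-DAD for phytoalexins and indolyl stress metabolites against controls treated with MeOH/H2O (1:1). Run in triplicate, at least twice.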

The test system of assay [8] is Brassica napus. Briefly: Stress inducing elicitor activity in Brassica napus cv. Wester assessed as increase in indolyl-3-acetonitrile levels relative to control. In kind it is functional. In short, it runs like this:
as §2

Assay [9] deals with Brassica juncea. Briefly: Stress inducing elicitor activity in Brassica juncea cv. Cutlass as induction of spirobrassinin production at 1 mM. It counts as functional, organism-based. In short, it runs like this: as §1
In assay [10] the test system is Brassica juncea. Briefly: Stress inducing elicitor activity in Brassica juncea cv. Cutlass assessed as increase in indolyl-3-acetonitrile levels relative to control. In kind it is functional. In short, it runs like this:
as §2

Assay [11] has as its system Brassica napus. Briefly: Stress inducing elicitor activity in Brassica napus cv. Wester assessed as increase in 1-methoxyindolyl-3-acetonitrile levels relative to control. It counts as functional. In short, it runs like this: as §2
Assay [12] deals with Brassica juncea. Briefly: Stress inducing elicitor activity in Brassica juncea cv. Cutlass assessed as increase in 1-methoxyindolyl-3-acetonitrile levels relative to control. It counts as functional. In outline: as §2
Assay [13] deals with Brassica juncea. The experiment in a line: Stress inducing elicitor activity in Brassica juncea cv. Cutlass assessed as induction of brassilexin production at 1 mM. It counts as functional, organism-based. In short, it runs like this:
as §2

For assay [14], the system named is Brassica juncea. Briefly: Stress inducing elicitor activity in Brassica juncea cv. Cutlass assessed as induction of cyclobrassinin production at 1 mM. It counts as functional, organism-based. In outline:
as §2

Assay [15] deals with Brassica juncea. The experiment in a line: Stress inducing elicitor activity in Brassica juncea cv. Cutlass assessed as induction of rutalexin production at 1 mM. It counts as functional, organism-based. In short, it runs like this:
as §2

In assay [16] the test system is Brassica juncea. The experiment in a line: Stress inducing elicitor activity in Brassica juncea cv. Cutlass assessed as induction of spirobrassinin production at 1 mM. It counts as functional, organism-based. In outline: as §2
Assay [17] relates to Brassica juncea. Briefly: Stress inducing elicitor activity in Brassica juncea cv. Cutlass assessed as induction of brassilexin production at 0.5 mM. In kind it is functional, organism-based. In short, it runs like this: as §2
For assay [18], the system named is Brassica juncea. Briefly: Stress inducing elicitor activity in Brassica juncea cv. Cutlass assessed as induction of cyclobrassinin production at 0.5 mM. In kind it is functional, organism-based. In outline:
as §2

Assay [19] has as its system Brassica juncea. The experiment in a line: Stress inducing elicitor activity in Brassica juncea cv. Cutlass assessed as induction of rutalexin production at 0.5 mM. It counts as functional, organism-based. In short, it runs like this: as §2
Assay [20] relates to Brassica juncea. Briefly: Stress inducing elicitor activity in Brassica juncea cv. Cutlass assessed as induction of spirobrassinin production at 0.5 mM. In kind it is functional, organism-based. In short, it runs like this:
as §2

In assay [21] the test system is Brassica napus. The experiment in a line: Stress inducing elicitor activity in Brassica napus cv. Wester assessed as induction of spirobrassinin production at 0.5 mM. In kind it is functional, organism-based. In outline:
as §2

As for `C/C=C1/NC(=O)[C@H](C(C)C)NC(=O)[C@@H](CC(C)C)NC(=O)[C@H](CC(C)C)OC(=O)[C@H](Cc2ccccc2)OC1=O`, the outcome with Brassica juncea [1] and with Brassica napus [2] was inactive.
For `CC(=O)O[C@H]1[C@]2(O)C[C@]34SSSS[C@](CO)(C(=O)N3[C@@H]2C[C@]12O[C@H](C)C(C)(C)C2=O)N(C)C4=O`, the result in the assay with Brassica juncea [3] and in the assay with Brassica napus [4] was inactive.
Turning to `CC(=O)O[C@H]1[C@]2(O)C[C@]34SSS[C@](CO)(C(=O)N3[C@@H]2C[C@]12O[C@H](C)C(C)(C)C2=O)N(C)C4=O`, the outcome in the assay on Brassica juncea [3] and with Brassica napus [4] was inactive.
Consider `CC(=O)O[C@H]1[C@]2(O)C[C@]34S[C@](CO)(C(=O)N3[C@@H]2C[C@]12O[C@H](C)C(C)(C)C2=O)N(C)C4=O`, for which the result in the assay with Brassica juncea [5] and in the assay with Brassica napus [6] was Active. Besides, the result in the assay on Brassica juncea [3] and in the assay with Brassica napus [4] was inactive.
In the case of `CC(C)=CCOc1ccc(C[C@@H]2NC(=O)[C@H](CO)NC2=O)cc1`, the outcome in the assay on Brassica juncea [1] and in the assay on Brassica napus [2] was inactive.
Take `C[C@H]1O[C@]2(C[C@H]3N4C(=O)[C@@]5(CO)SS[C@]4(C[C@@]3(O)[C@@H]2O)C(=O)N5C)C(=O)C1(C)C` [DEACETYLSIRODESMIN PL]: the result in the assay on Brassica napus [7], in the assay on Brassica juncea [9], in the assay on Brassica juncea [5] and in the assay on Brassica napus [6] was Active. Besides, the “fold change (FC)” value with Brassica napus [8], in the assay with Brassica juncea [10], in the assay with Brassica napus [11] and with Brassica juncea [12] was 8 throughout.
For `CC(=O)O[C@H]1[C@]2(O)C[C@]34SS[C@](CO)(C(=O)N3[C@@H]2C[C@]12O[C@H](C)C(C)(C)C2=O)N(C)C4=O` [SIRODESMIN PL], the result in the assay on Brassica juncea [13], in the assay with Brassica juncea [14], in the assay on Brassica juncea [15], in the assay on Brassica juncea [16], in the assay on Brassica napus [7] and in the assay on Brassica juncea [17] was Active. In addition, the outcome in the assay on Brassica juncea [18], in the assay on Brassica juncea [19], with Brassica juncea [20], with Brassica napus [21], in the assay on Brassica juncea [5] and in the assay on Brassica napus [6] was Active. In addition, the “fold change (FC)” value in the assay with Brassica napus [8], in the assay with Brassica juncea [10], with Brassica napus [11] and in the assay with Brassica juncea [12] was 8 throughout.
